Square brackets hold non-standard residues; d marks the D form. Ends that are not written are not given here. * marks the point of attachment. Biotin = O=C1N[C@H]2[C@H](CS[C@H]2CCCCC(=O)*)N1; pS = N[C@@H](COP(=O)(O)O)C(=O)O
Assays:
[1] = target: biotinylated STARD3 FFAT peptide (residues 200-216), pS209 (human); test: SPR
[2] = target: biotinylated STARD3 FFAT peptide (residues 200-216), pS209 + pS213 (human); test: SPR
[3] = target: recombinant MSP domain of VAP-B (1-210), C-terminal His6 (human, UniProt O95292 1-210); test: pull-down
Chain of recombinant MSP domain of VAP-B (1-210), C-terminal His6 (O95292 1-210): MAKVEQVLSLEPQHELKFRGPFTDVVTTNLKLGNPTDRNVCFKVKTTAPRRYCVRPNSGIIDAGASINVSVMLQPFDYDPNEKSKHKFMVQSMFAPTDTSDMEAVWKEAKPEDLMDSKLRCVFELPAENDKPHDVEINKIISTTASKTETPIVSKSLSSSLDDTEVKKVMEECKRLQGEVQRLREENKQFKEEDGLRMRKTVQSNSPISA

[4] = target: recombinant MSP domain of VAP-B K43L (human, UniProt O95292 1-210, K43L); test: pull-down
Chain of recombinant MSP domain of VAP-B K43L (O95292 1-210 K43L): as the sequence (O95292 1-210) above, with K43L counted along it

[5] = target: T1, recombinant MSP domain of VAP-A K50L (human, UniProt Q9P0L0 8-212, K50L); test: pull-down
T1 sequence (looked up): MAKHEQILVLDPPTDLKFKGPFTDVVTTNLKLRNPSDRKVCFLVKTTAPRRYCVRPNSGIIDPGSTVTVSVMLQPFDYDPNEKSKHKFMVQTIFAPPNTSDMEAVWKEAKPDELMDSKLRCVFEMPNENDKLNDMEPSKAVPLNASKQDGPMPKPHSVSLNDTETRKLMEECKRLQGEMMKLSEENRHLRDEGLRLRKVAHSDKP

[6] = target: T2, recombinant MSP domain of MOSPD2 K363L (human, UniProt Q8NHP6 282-490, K363L); test: pull-down
T2 sequence (looked up): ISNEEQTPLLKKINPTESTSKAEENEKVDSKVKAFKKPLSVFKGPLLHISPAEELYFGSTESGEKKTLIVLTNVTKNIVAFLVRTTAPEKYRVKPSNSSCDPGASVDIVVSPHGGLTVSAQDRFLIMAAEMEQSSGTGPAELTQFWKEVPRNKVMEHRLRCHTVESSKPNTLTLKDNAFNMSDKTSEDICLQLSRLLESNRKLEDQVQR

[7] = target: T3, recombinant MSP domain of VAP-A (8-212), C-terminal His6 (human, UniProt Q9P0L0 8-212); test: pull-down
T3 sequence (looked up): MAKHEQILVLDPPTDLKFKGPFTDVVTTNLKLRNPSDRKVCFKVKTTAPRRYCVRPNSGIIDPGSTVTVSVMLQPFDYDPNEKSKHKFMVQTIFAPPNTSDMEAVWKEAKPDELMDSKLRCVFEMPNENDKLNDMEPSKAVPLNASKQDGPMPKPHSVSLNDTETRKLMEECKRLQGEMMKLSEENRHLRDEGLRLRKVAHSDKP

[8] = target: T4, recombinant MSP domain of MOSPD2 (282-490), C-terminal His6 (human, UniProt Q8NHP6 282-490); test: pull-down
T4 sequence (looked up): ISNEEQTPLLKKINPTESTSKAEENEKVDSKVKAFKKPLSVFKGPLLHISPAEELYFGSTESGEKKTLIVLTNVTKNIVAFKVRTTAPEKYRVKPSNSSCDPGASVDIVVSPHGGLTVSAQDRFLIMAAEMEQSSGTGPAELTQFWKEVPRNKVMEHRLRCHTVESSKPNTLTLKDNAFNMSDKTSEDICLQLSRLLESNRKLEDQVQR

[9] = DHE transport assay between liposomes; type: biochemical; details: per cSTD3; absence of functional VAP; 37°C; n = 4
Method in brief: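 LA liposomes (DOPC, 3 mol% MPB-PE; 62.5 µM total lipids final) were preincubated 5 min with 475 nM cSTD3 or pS209 cSTD3 in TN3 buffer (50 mM Tris-HCl pH 8, 75 mM NaCl) at 37°C with stirring. Read-out was DNS-PE emission at 525 nm with excitation at 310 nm. Transport was expressed as mol% DHE = 10×(F−F0)/(Fmax−F0), with F0 set by 10 mM methyl-β-cyclodextrin.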

[10] = target: T3, recombinant MSP domain of VAP-A …; test: crystal structure
[11] = target: T5, recombinant MSP domain of MOSPD2 (315-445) (human, UniProt Q8NHP6 315-445); test: crystal structure
T5 sequence (looked up): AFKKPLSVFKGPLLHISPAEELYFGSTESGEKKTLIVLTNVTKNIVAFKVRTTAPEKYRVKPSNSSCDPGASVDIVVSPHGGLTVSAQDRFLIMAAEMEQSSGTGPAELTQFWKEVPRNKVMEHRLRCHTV

For “recombinant MSP domain of VAP-B (1-210), C-terminal His6 (from UniProt O95292 1-210) (domain or fragment)”, the Kd [1] was 7.1 µM.

With “recombinant MSP domain of VAP-A (8-212), C-terminal His6 (from UniProt Q9P0L0 8-212) (domain or fragment)” the Kd [1] was 5.6 µM.

Work on “recombinant MSP domain of MOSPD2 (282-490), C-terminal His6 (from UniProt Q8NHP6 282-490) (domain or fragment)” yielded a Kd [2] of 0.35 µM and a Kd [1] of 1.1 µM.

B1: biotinylated ORP1 FFAT peptide (residues 469-485) (peptide)
peptide: Biotin-GAMRSILSEDEFYDALSDSES
B1: binds [3]; binds [4]; binds [5]. B1: binds [6]; binds [7]; binds [8].

B2: cSTD3 (protein)
chain: CLFSGALSEGQFYSPPESFAGSDNESDEEVAGKKSFSAQEREYIRQGKEATAVVDQILAQEENWKFEKNNEYGDTVYTIEVPFHGKTFILKTFLPCPAELVYQEVILQPERMVLWNKTVTACQILQRVEDNTLISYDVSAGAAGGVVSPRDFVNVRRIERRRDRYLSSGIATSHSAKPPTHKYVRGENGPGGFIVLKSASNPRVCTFVWILNTDLKGRLPRYLIHQSLAATMFEFAFHLRQRISELGARA
modifications: left off: GST, N-terminal, cleaved
In the case of B2, the “Initial DHE transport rate” value [9] is reported as 10.45 DHE molecules/min.

B3: phosphorylated FFAT peptide of STARD3 used for crystallisation with VAP-A (GALpSEGQFYpSPPEpSFAG) (peptide)
peptide: GAL[pS]EGQFY[pS]PPE[pS]FAG
B3: binds [10].

B4: phosphorylated FFAT peptide of STARD3 used for crystallisation with MOSPD2 (CLFSGALpSEGQFYpSPPEpSFAG) (peptide)
peptide: CLFSGAL[pS]EGQFY[pS]PPE[pS]FAG
B4: binds [11].

B5: biotinylated STARD3 FFAT peptide (residues 200-216), pS209 + pS213 (peptide)
peptide: Biotin-GAMRGALSEGQFY[pS]PPE[pS]FAG
B5: binds [6].
